Compound activity (PubChem)
GalR3 antagonist = GalR3 antagonists in HEK293 cells, primary screen, cell-based, fluorescence readout | Galanin receptor type 3 (Homo sapiens), O60755 | HEK293 GalR3-CNG cAMP membrane potential fluorescence; galR3 body fused to GalR1 C-terminus | inhibition, % at 3 µM | 0.44% of 360,000 active | AID 651719, 2012;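 active = inhibition above the screen-wide average plus 3 SD, cut at about 13% in these data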;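 note: forskolin and galanin both at EC90 stimulate the cells; cAMP rise reported by CNG channel membrane potential dye signal; 0% = forskolin plus galanin with DMSO and 100% = forskolin alone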
Target sequence (O60755 1-299 limits assumed): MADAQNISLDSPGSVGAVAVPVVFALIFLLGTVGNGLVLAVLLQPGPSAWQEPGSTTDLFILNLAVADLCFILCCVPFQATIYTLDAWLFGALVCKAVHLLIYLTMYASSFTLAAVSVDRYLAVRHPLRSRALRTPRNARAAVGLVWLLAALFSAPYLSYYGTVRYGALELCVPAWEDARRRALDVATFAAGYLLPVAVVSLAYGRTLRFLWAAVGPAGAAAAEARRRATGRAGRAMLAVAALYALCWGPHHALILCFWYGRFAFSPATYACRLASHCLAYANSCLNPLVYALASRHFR
NR2E3 ag-1 = inhibitors of NR2E3-RetCOR corepressor binding, primary screen, NR2E3 agonist project, biochemical, TR-FRET, GST-NR2E3, biotin-RetCOR. Photoreceptor-specific nuclear receptor (Homo sapiens), Q9Y5X4. 1536-well. inhibition of corepressor binding, % at 4.78 µM. 0.12% of 320,000 active;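 active = percent inhibition above the cutoff of mean plus 3 SD of all tested compounds, set per screening campaign, cut at about 20% in these data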;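 note: 0% = DMSO wells and 100% = biotin wells as full block of FRET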
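Test system – NR2E3–RetCOR corepressor complex · Quantity – NR2E3 fusion 1.35 nM · Buffer or medium – Tris pH 7.5 · Incubation – Compound–protein incubation for 5 h at 4 °C · Technique – TR-FRET, Eu(K)-anti-GST donor, streptavidin-D2 acceptor, ex 340, em 617/671 nm · Evaluation – percent inhibition of 671/617 nm emission ratio versus biotin and DMSO controls · Plate – 1536-well format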
NR2E3 ag-2 = NR2E3 agonists in two-hybrid cells, primary screen, cell-based, luminescence, CHO-S, Gal4-NCOR/VP16-NR2E3 | 0.35% of 360,000 active | inhibition of corepressor binding, % at 3.98 µM | Photoreceptor-specific nuclear receptor (Homo sapiens), Q9Y5X4 | luciferase;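 active = inhibition above the mean of all tested compounds plus 3 SD, cut at about 70% in these data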;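 note: 0% = DMSO with NR2E3 transfected cells and 100% = cells lacking NR2E3 construct; higher means lower luciferase signal from less NR2E3 corepressor binding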
SMARCA2 act = SMARCA2 (BRM) function activators, primary screen, cell-based, luminescence, high throughput; activation, % at 9.1 µM; 1% of 370,000 active; MG213 cells, MMTV-luciferase reporter, dexamethasone, overnight; in the data active = activation above about 7.8%;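 note: 0% = vehicle wells and 100% = reference activator wells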
COUP-TFII inh = NR2F2 transcriptional activity inhibitors, primary screen, cell-based, luciferase reporter, HEK293T, luminescence; HEK293T NGFI-A luciferase reporter; inhibition, % at 8.6 µM; 0.7% of 370,000 active; AID 686940, 2013;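 active = inhibition above a per-plate cutoff, mean inhibition of test wells between control levels plus 3 SD, cut at about 38% in these data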;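 note: cells cotransfected with COUP-TFII expression vector driving the NGFI-A reporter; 0% = median of COUP-TF2 test wells and 100% = reporter-only cells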
Target sequence (P24468 whole entry, looked up): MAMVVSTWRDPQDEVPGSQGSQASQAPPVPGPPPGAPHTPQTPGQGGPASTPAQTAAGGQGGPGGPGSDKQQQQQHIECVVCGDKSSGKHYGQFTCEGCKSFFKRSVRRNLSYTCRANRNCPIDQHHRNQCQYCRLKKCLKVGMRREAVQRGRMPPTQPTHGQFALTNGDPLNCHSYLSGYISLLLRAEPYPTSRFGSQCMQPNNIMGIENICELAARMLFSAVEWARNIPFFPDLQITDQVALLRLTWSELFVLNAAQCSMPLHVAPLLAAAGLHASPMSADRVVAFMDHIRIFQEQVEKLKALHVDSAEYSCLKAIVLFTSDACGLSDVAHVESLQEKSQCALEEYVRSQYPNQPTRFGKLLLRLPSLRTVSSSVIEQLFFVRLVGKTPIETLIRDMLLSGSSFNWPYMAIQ
NR2E3 ag conf = NR2E3 agonist confirmation in cells, cell-based, luminescence, CHO-S two-hybrid | CHO-S mammalian two-hybrid NR2E3-NCOR, luciferase luminescence | AID 624378, 2012 | shares compounds with NR2E3 ag-2 | 51% of 2,300 active | inhibition, % at 3.98 µM;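 active = average inhibition above a cutoff equal to the mean inhibition of all tested compounds plus one SD, cut at about 70% in these data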;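 note: 0% = DMSO in NR2E3 cells and 100% = DMSO in cells lacking NR2E3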
GAL4-VP16 luc = GAL4-VP16 reporter modulators, confirmation, counter-screen for NR2E3 agonist project, cell-based, luminescence, CHO-S, high throughput; shares compounds with NR2E3 ag-2; CHO-S GAL4-VP16 luciferase reporter; inhibition, % at 3.98 µM; 29% of 2,300 active; AID 624379, 2012;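 active = mean inhibition above a cutoff equal to the average over all tested compounds plus one standard deviation, cut at about 70% in these data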;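 note: luciferase from a UAS reporter driven by GAL4-VP16 transactivation; 0% = DMSO with VP16-transfected cells and 100% = DMSO with cells lacking VP16; higher means less reporter light so more repression of VP16 activity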
GalR3 antag conf = GalR3 antagonist hit confirmation, cell-based, fluorescence, triplicate; inhibition, % at 3 µM; HEK293 GalR3 CNG cAMP biosensor, membrane potential fluorescence; galR3 fused to GalR1 carboxy tail; challenged with forskolin and galanin at EC90; 59% of 1,600 active; AID 652245, 2013; shares compounds with GalR3 antagonist;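 active = inhibition above the primary screen's cutoff, the mean inhibition of all screened compounds plus 3 SD, cut at about 13% in these data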;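 note: 0% = forskolin plus galanin and 100% = forskolin alone with DMSO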
CNG parental = nonspecific cAMP agonists in parental HEK-CNG cells, counter-screen for GalR3 antagonist project, cell-based, fluorescence, high throughput; shares compounds with GalR3 antagonist; HEK293-CNG parental cells, cAMP membrane potential fluorescence; normalised: DMSO wells 0%, forskolin wells 100%; activation, % at 3 µM; 10% of 1,600 active; in the data active = activation above about 1.3%
VP16 Luc counter = Gal4-VP16 luciferase reporter inhibitors, counter-screen for COUP-TFII antagonist project, cell-based, luminescence, HEK293; 25% of 2,500 active; inhibition, % at 8.5 µM; shares compounds with COUP-TFII inh; in the data active = inhibition above about 13%
NR2F2 inh conf = NR2F2 transcriptional activity inhibitors, confirmation, cell-based, luciferase reporter, HEK293, triplicate; shares compounds with COUP-TFII inh; HEK293 NGFI-A luciferase reporter, luminescence; inhibition, % at 8.5 µM; 45% of 2,500 active;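 active = mean inhibition over three repeats above a set limit taken from the earlier primary screen, cut at about 38% in these data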;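 note: 100% = cells given the luciferase reporter alone without the COUP-TF2 vector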
Active calls of the source: *; . = not tested or not shown. Only some compounds are listed: those with a hit (about 2.2% of all), similar ones and a draw of the others.

SMILES	GalR3 antagonist	NR2E3 ag-1	NR2E3 ag-2	SMARCA2 act	COUP-TFII inh	NR2E3 ag conf	GAL4-VP16 luc	VP16 Luc counter	NR2F2 inh conf	others
Cc1ccc(F)cc1CNC(=O)c1cc(COc2ccc3ncccc3c2)on1	-10	5	79*	-6	41*	96*	86*	6	50*
Cc1cc(C(=O)COC(=O)c2ccccc2O)c(C)n1Cc1cccs1	-8	-2	91*	-10	97*	80*	71*	81*	104*
N#Cc1cccc(NC(=O)OCCN2C(=O)CCC23CCC(c2ccccc2)CC3)c1 (centres undefined)	.	.	.	-4	-21	.	.	.	.
Cc1cc(NC(=O)c2ccc3c(c2)C(=O)N(C2CCCCC2)C3=O)no1	-1	4	-5	1	14	.	.	.	.
FC(F)(F)c1cccc(Cc2noc(CN3CCC(c4ccncc4)CC3)n2)c1	-7	1	49	-6	53*	78*	70	7	35
O=C(COc1ccccc1Br)Nc1ccc2c(c1)OCCCO2	-11	2	-3	5	-50	.	.	.	.
c1cc(CNc2ccc3c(c2)OCCO3)ccn1	-3	-4	62	-2	8	-4	-2	.	.
COc1ccc(NS(=O)(=O)c2ccc(-c3cnc(C4CC4)o3)cc2)cc1OC	8	0	104*	-5	56*	94*	85*	1	50*
Cn1c(=O)c2c(nc(NCc3ccco3)n2C)n(C)c1=O	-8	1	10	3	-21	.	.	.	.
COc1cc2c(cc1OC)-c1cc(Nc3ccc4c(c3)OCCO4)nc(=O)n1CC2	59*	3	55	-3	-37	28	-12	.	.	GalR3 antag conf=57*;CNG parental=0
C#CCNC(=O)C[C@@H]1C(=O)N(CC=C)/C2=C/CCCCC[C@]21C(=O)OCC	.	.	.	-3	12	.	.	.	.
Cc1nc(CN(C)C(=O)c2cc(COc3ccc4ncccc4c3)on2)cs1	68*	0	64	-5	58*	87*	78*	0	52*	GalR3 antag conf=108*;CNG parental=0
CC(=O)c1c(C)oc2ccc(NS(=O)(=O)c3ccc(C)cc3)cc12	0	-3	80*	-5	-4	-6	26	.	.
Cc1nn(C)c(C)c1NC(=O)COc1ccc(F)cc1Br	-4	.	-9	1	22	.	.	.	.
O=C(CCCN1C(=O)/C(=C/c2ccccc2Cl)SC1=S)NNC(=O)c1cccnc1	3	-1	59	-14	54*	-1	35	3	16
Cc1ccc(NC(=O)c2sc3ccccc3c2Cl)nc1	3	8	-149	2	-47	.	.	.	.
COc1cnc(-c2ccccn2)nc1Oc1ccc(Cl)c2ccccc12	-4	0	64	0	16	11	35	.	.
O=C(N/N=C/C=C/c1ccco1)c1cnccn1	-4	-4	-4	-2	2	.	.	.	.
COCCC1CCCCN1C(=O)c1cc(COc2ccc(-n3cncn3)cc2)on1 (centres undefined)	-4	16	105*	-4	44*	95*	79*	1	41*
CC(C)(N[C@@H](Cc1ccccc1)C(=O)NCCc1c[nH]c2ccccc12)C(=O)NC1CCCCC1	.	.	.	.	-29	.	.	.	.
COc1ccc(C(C(=O)N(C)C2CCCC2)N(Cc2ccc(F)cc2)C(=O)c2csc3ccc(Cl)cc23)cc1OC (centres undefined)	.	.	.	-6	9	.	.	.	.
COc1ccc(Cn2cc(COC(=O)N3CCCC3)nn2)cc1	.	.	.	-1	10	.	.	.	.
O=C(Nc1ccc(OCC(F)(F)C(F)F)c(C(F)(F)F)c1)c1ccccc1O	19*	3	99*	-10	69*	98*	75*	-29	26	GalR3 antag conf=16*;CNG parental=-1
C1=C(CCNc2ncnc3c2[nH]c2ccccc23)CCCC1	84*	0	74*	-7	67*	97*	81*	-86	48*	GalR3 antag conf=98*;CNG parental=1.4*
Fc1ccccc1CNc1ncnc2sccc12	-10	1	100*	-6	48*	88*	71*	10	41*
C=CCSc1nc2ccccc2n1C(=O)/C=C/c1cc(OC)c(OC)c(OC)c1	-5	1	57	-9	46*	69	-1	17*	71*
COCC1CCN(C(=O)c2cc(COc3cccc4cnccc34)on2)CC1	-8	-2	90*	-5	53*	72*	69	-4	37
O=c1oc2ccc(Cl)cc2cc1-c1nnc(Nc2cccc(C(F)(F)F)c2)s1	1	2	-20	1	6	.	.	.	.
COc1ccc(CNC(=O)CN(C(=O)CCC(=O)Nc2ccccn2)c2ccc(C)cc2)cc1	-9	2	10	-2	-2	.	.	.	.
COCC1CCCCN1C(=O)c1cc(COc2ccc3ncccc3c2)on1 (centres undefined)	25*	6	104*	-5	44*	91*	76*	6	57*	GalR3 antag conf=93*;CNG parental=0
